Key:
Type in all cases: cell-based
Tubulin (Homo sapiens) [1] = target: T1, Tubulin (Homo sapiens) (UniProt P68371+Q9H4B7+P0DPH7+P68366+Q13509+Q71U36+P04350+Q3ZCM7+P07437+P68363+Q9BQE3+Q6PEY2+Q13885+Q9BVA1+Q9BUF5); assay: Stabilization of microtubules in human QBI293 cells assessed as increase in acetylated tubulin levels after 4 hrs by ELISA
Procedure, shortened: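 QBI293 cells are grown in DMEM with 10% FBS, 2 mM L-glutamine and penicillin/streptomycin, plated at 6 × 10^5 cells/well and incubated overnight. […] Acetyl- and total α-tubulin in whole-cell extract supernatants are measured by ELISA against standard curves, with protein by BCA. Values are fold-change over DMSO; AcTub is also given relative to 100 nM cevipabulin positive control. Significance is by one-way ANOVA.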

Tubulin (Homo sapiens) [2] = target: T1, Tubulin (Homo sapiens); assay: Stabilization of microtubules in human QBI293 cells assessed as fold change in acetylated tubulin levels at 1 uM after 4 hrs by ELISA relative to DMSO
Procedure, shortened: (§1)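 QBI293 cells were grown in DMEM with 10% FBS, 2 mM L-glutamine and penicillin/streptomycin, then plated at 6 × 10^5 cells/well and left overnight. Medium was replaced with fresh medium holding vehicle (DMSO) or compound, and cells were incubated 4 h. Whole-cell extract supernatants were protein-normalized by BCA assay. AcTub and α-tubulin were quantified by ELISA against standard curves. Values are fold-change over DMSO, analysed by one-way ANOVA.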

Tubulin (Homo sapiens) [3] = target: T1, Tubulin (Homo sapiens); assay: Stabilization of microtubules in human QBI293 cells assessed as fold change in acetylated tubulin levels at 10 uM after 4 hrs by ELISA relative to cevipabulin
Tubulin (Homo sapiens) [4] = target: T1, Tubulin (Homo sapiens); assay: Stabilization of microtubules in human QBI293 cells assessed as fold change in alpha tubulin levels at 1 uM after 4 hrs by ELISA relative to DMSO; procedure, shortened: as §1
Tubulin (Homo sapiens) [5] = target: T1, Tubulin (Homo sapiens); assay: Stabilization of microtubules in human QBI293 cells assessed as fold change in acetylated tubulin levels at 1 uM after 4 hrs by ELISA relative to cevipabulin
Tubulin (Homo sapiens) [6] = target: T1, Tubulin (Homo sapiens); assay: Stabilization of microtubules in human QBI293 cells assessed as fold change in alpha tubulin levels at 10 uM after 4 hrs by ELISA relative to DMSO; procedure, shortened: as §1
Tubulin (Homo sapiens) [7] = target: T1, Tubulin (Homo sapiens); assay: Stabilization of microtubules in human QBI293 cells assessed as fold change in acetylated tubulin levels at 10 uM after 4 hrs by ELISA relative to DMSO; procedure, shortened: as §1

Structure (SMILES) | Activity (Tubulin (Homo sapiens) [1]) | fold change (FC) (Tubulin (Homo sapiens) [2]) | fold change (FC) (Tubulin (Homo sapiens) [3]) | fold change (FC) (Tubulin (Homo sapiens) [4]) | fold change (FC) (Tubulin (Homo sapiens) [5]) | fold change (FC) (Tubulin (Homo sapiens) [6]) | fold change (FC) (Tubulin (Homo sapiens) [7])
C[C@H](Nc1c(-c2ccc(F)c(F)c2)c(Cl)nc2ncnn12)C(F)(F)F | Dose-dependent effect | 1.85 | 0.12 | 1.01 | 0.05 | 1.13 | 4.76
Fc1cc(F)c(-c2c(Cl)nc3ncnn3c2NCc2ccccc2)c(F)c1 | Dose-dependent effect | 1.05 | 0.22 | 1 | 0.16 | 1.06 | 1.49
CC(Oc1c(-c2c(F)cc(F)cc2F)c(Cl)nc2ncnn12)C(F)(F)F (centres undefined) |  | 0.91 | 0.21 | 1.03 | 0.19 | 1.04 | 1.01
C[C@H](Nc1c(-c2ccccc2)c(Cl)nc2ncnn12)C(F)(F)F | Dose-dependent effect | 1.11 | 0.3 | 1.09 | 0.12 | 1.03 | 2.07
CC(C)(C)CNc1c(-c2c(F)cc(F)cc2F)c(Cl)nc2ncnn12 | Dose-dependent effect |  |  |  |  |  | 
CC(C)Nc1c(-c2c(F)cc(F)cc2F)c(Cl)nc2ncnn12 | Dose-dependent effect | 1.15 | 0.27 | 0.92 | 0.15 | 0.98 | 2.01
C[C@H](Nc1c(-c2c(F)cc(C(F)(F)F)cc2F)c(Cl)nc2ncnn12)C(F)(F)F | Dose-dependent effect | 1.09 | 0.16 | 1.06 | 0.13 | 1.02 | 1.39
C[C@H](Nc1c(-c2ccc(C#N)cc2F)c(Cl)nc2ncnn12)C(F)(F)F |  | 2.01 | 0.67 | 1 | 0.37 | 1 | 3.64
C[C@H](Nc1c(-c2ccc(F)c(F)c2F)c(Cl)nc2ncnn12)C(F)(F)F | Dose-dependent effect | 1.5 | 0.34 | 1.11 | 0.12 | 0.88 | 4.28
C[C@H](Nc1c(-c2ccc(F)cc2)c(Cl)nc2ncnn12)C(F)(F)F | Dose-dependent effect | 1.05 | 0.16 | 1.04 | 0.07 | 1.13 | 2.41
Fc1cc(F)c(-c2c(Cl)nc3ncnn3c2NC2CC2)c(F)c1 |  | 1.17 | 0.07 | 1.2 | 0.07 | 1.26 | 1.27
Fc1cc(F)c(-c2c(Cl)nc3ncnn3c2N2CCCCCCC2)c(F)c1 | Dose-dependent effect | 3.7 | 0.7 | 1.01 | 0.36 | 1.28 | 7.16
C[C@H](Nc1c(-c2c(F)cc(F)cc2F)c(Cl)nc2ncnn12)C(F)(F)F | Dose-dependent effect |  |  |  |  |  | 
C[C@H](Nc1c(-c2c(F)cc(F)cc2F)c(Cl)nc2ncnn12)C(C)(C)C | Dose-dependent effect |  |  |  |  |  | 
CC(Nc1c(-c2c(F)cc(F)cc2F)c(Cl)nc2ncnn12)C(F)F (centres undefined) | Dose-dependent effect | 1.28 | 0.35 | 1.19 | 0.3 | 1.17 | 1.82
Fc1cc(F)c(-c2c(Cl)nc3ncnn3c2N2CCC2)c(F)c1 | Dose-dependent effect | 0.98 | 0.32 | 0.96 | 0.26 | 1.17 | 1.22
CC(C)[C@@H](C)Nc1c(-c2ccc(C#N)cc2F)c(Cl)nc2ncnn12 (stereo in doubt; 67) |  | 2.79 | 0.75 | 0.99 | 0.61 | 0.93 | 3.42
Fc1cc(F)c(-c2c(Cl)nc3ncnn3c2NC2CCCC2)c(F)c1 | Dose-dependent effect | 2.03 | 0.45 | 1.03 | 0.27 | 0.98 | 4.83

Structure (SMILES) | Activity (Tubulin (Homo sapiens) [1]) | fold change (FC) (Tubulin (Homo sapiens) [2]) | fold change (FC) (Tubulin (Homo sapiens) [3]) | fold change (FC) (Tubulin (Homo sapiens) [4]) | fold change (FC) (Tubulin (Homo sapiens) [5]) | fold change (FC) (Tubulin (Homo sapiens) [6]) | fold change (FC) (Tubulin (Homo sapiens) [7])
Fc1cc(F)c(-c2c(Cl)nc3ncnn3c2NC2CCCCC2)c(F)c1 | Dose-dependent effect | 1.13 | 0.23 | 1.07 | 0.07 | 0.99 | 3.51
CC(C)[C@H](C)Nc1c(-c2c(F)cc(F)cc2F)c(Cl)nc2ncnn12 | Dose-dependent effect |  |  |  |  |  | 
C[C@H](Nc1c(-c2c(F)cc([S@@+]([O-])CCCN(C)C)cc2F)c(Cl)nc2ncnn12)C(F)(F)F |  | 1.49 | 0.32 | 1.22 | 0.34 | 0.98 | 1.39
CC(CF)Nc1c(-c2c(F)cc(F)cc2F)c(Cl)nc2ncnn12 (centres undefined) | Dose-dependent effect | 1.32 | 0.35 | 0.92 | 0.3 | 1.09 | 1.5
C[C@H](Nc1c(-c2ccccc2F)c(Cl)nc2ncnn12)C(F)(F)F | Dose-dependent effect | 1.73 | 0.26 | 1.09 | 0.13 | 1.05 | 3.56
C[C@H](Nc1c(-c2c(F)cc(S(C)(=O)=O)cc2F)c(Cl)nc2ncnn12)C(F)(F)F |  | 1.21 | 0.19 | 1.03 | 0.19 | 1.02 | 1.23
C[C@H](Nc1c(-c2c(F)cc(N)cc2F)c(Cl)nc2ncnn12)C(F)(F)F |  | 0.94 | 0.13 | 0.97 | 0.17 | 0.96 | 0.69
C[C@H](Nc1c(-c2c(F)cc([S+](C)[O-])cc2F)c(Cl)nc2ncnn12)C(F)(F)F (some centres undefined) |  | 0.84 | 0.21 | 0.96 | 0.21 | 0.93 | 0.87
Nc1c(-c2c(F)cc(F)cc2F)c(Cl)nc2ncnn12 |  | 1.18 | 0.08 | 1.08 | 0.09 | 1.05 | 1.12
Oc1c(-c2c(F)cc(F)cc2F)c(Cl)nc2ncnn12 |  | 1.04 | 0.17 | 1.06 | 0.17 | 1.02 | 1.03
N#Cc1cc(F)c(-c2c(Cl)nc3ncnn3c2N2CCCCCCC2)c(F)c1 |  | 3.24 | 0.79 | 1.01 | 0.58 | 0.99 | 4.4
C[C@H](Nc1c(Cc2c(F)cc(F)cc2F)c(Cl)nc2ncnn12)C(F)(F)F |  | 1.26 | 0.1 | 1.01 | 0.09 | 1.05 | 1.43
Fc1cc(F)c(-c2c(Cl)nc3ncnn3c2Nc2ccccc2)c(F)c1 |  | 1.14 | 0.08 | 1.1 | 0.09 | 0.96 | 1.05
CCCNc1c(-c2c(F)cc(F)cc2F)c(Cl)nc2ncnn12 |  | 1.15 | 0.26 | 1.14 | 0.27 | 0.86 | 1.14
CC(C)[C@@H](Nc1c(-c2c(F)cc(F)cc2F)c(Cl)nc2ncnn12)C(F)(F)F | Dose-dependent effect |  |  |  |  |  | 
CC(C)[C@@H](C)Nc1c(-c2ccc(C#N)cc2F)c(Cl)nc2ncnn12 (stereo in doubt; 68) |  | 2.15 | 0.5 | 0.95 | 0.47 | 0.92 | 2.29
C[C@H](Nc1c(-c2c(F)cc(S(=O)(=O)CCCN(C)C)cc2F)c(Cl)nc2ncnn12)C(F)(F)F |  | 1.13 | 0.23 | 0.7 | 0.24 | 1.07 | 1.08

From ChEMBL document CHEMBL4732138, “Evaluation of the Structure-Activity Relationship of Microtubule-Targeting 1,2,4-Triazolo[1,5-a]pyrimidines Identifies New Candidates for Neurodegenerative Tauopathies” (J Med Chem, 2021)
